Experimental data taken from ChEMBL document CHEMBL1649314, “Experimental murine scedosporiosis: histopathology and azole treatment” (2010).
≈ marks a conversion by molar mass, not a printed value. Calls of active or inactive are those of the source. No cut-off for these calls is given here.

What was measured:
[1] = system: Scedosporium boydii; experiment: Antifungal activity against Scedosporium boydii FMR 6694 infected in immunosuppressed OF1 mouse assessed as prolonged survival of mouse at 40 mg/kg, po BID administered 24 hrs postinfection for 10 days measured after 20 days; assay type: functional, organism-based; design: dose 40 mg/kg
[2] = Antifungal activity against Scedosporium aurantiacum CBS 116910 by broth dilution method; assay type: functional
[3] = system: Scedosporium apiospermum; experiment: Antifungal activity against Scedosporium apiospermum CBS 117407 infected in immunosuppressed OF1 mouse assessed as prolonged survival of mouse at 20 mg/kg, po BID administered 24 hrs postinfection for 10 days measured after 20 days; assay type: functional, organism-based; design: dose 20 mg/kg
Method in brief: (§1)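 Male OF1 mice, groups of 10, immunosuppressed 1 day before infection with cyclophosphamide 200 mg/kg i.p. plus 5-fluorouracil 150 mg/kg i.v. Infected i.v. via tail vein with 1 × 10^4 CFU in 0.2 ml saline. Oral treatment began 24 h post-challenge for 10 days. Mice checked daily for 20 days. Survival by Kaplan-Meier, compared by log rank test.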

[4] = system: Scedosporium apiospermum; experiment: Antifungal activity against Scedosporium apiospermum IHEM 14464 infected in immunosuppressed OF1 mouse assessed as prolonged survival of mouse at 20 mg/kg, po BID administered 24 hrs postinfection for 10 days measured after 20 days; assay type: functional, organism-based; design: dose 20 mg/kg; method in brief: as §1
[5] = Antifungal activity against Scedosporium aurantiacum CBS 116910 infected in immunosuppressed OF1 mouse assessed as prolonged survival of mouse at 20 mg/kg, po BID administered 24 hrs postinfection for 10 days measured after 20 days; assay type: functional, organism-based; design: dose 20 mg/kg; method in brief: as §1
[6] = Antifungal activity against Scedosporium aurantiacum IHEM 15458 by broth dilution method; assay type: functional
[7] = system: Scedosporium boydii; experiment: Antifungal activity against Scedosporium boydii FMR 8627 by broth dilution method; assay type: functional
[8] = system: Scedosporium apiospermum; experiment: Antifungal activity against Scedosporium apiospermum CBS 117407 infected in immunosuppressed OF1 mouse assessed as prolonged survival of mouse at 40 mg/kg, po BID administered 24 hrs postinfection for 10 days measured after 20 days; assay type: functional, organism-based; design: dose 40 mg/kg
[9] = system: Scedosporium boydii; experiment: Antifungal activity against Scedosporium boydii FMR 6694 by broth dilution method; assay type: functional
[10] = system: Scedosporium apiospermum; experiment: Antifungal activity against Scedosporium apiospermum CBS 117407 by broth dilution method; assay type: functional
[11] = system: Scedosporium apiospermum; experiment: Antifungal activity against Scedosporium apiospermum IHEM 14464 infected in immunosuppressed OF1 mouse assessed as reduction in kidney fungal burden at 40 mg/kg, po BID administered 24 hrs postinfection for 10 days measured after 20 days; assay type: functional, organism-based; design: dose 40 mg/kg
[12] = system: Scedosporium aurantiacum; experiment: Antifungal activity against Scedosporium aurantiacum CBS 116910 infected in immunosuppressed OF1 mouse assessed as reduction in kidney fungal burden at 20 mg/kg, po BID administered 24 hrs postinfection for 10 days measured after 20 days; assay type: functional, organism-based; design: dose 20 mg/kg
[13] = system: Scedosporium boydii; experiment: Antifungal activity against Scedosporium boydii FMR 8627 infected in immunosuppressed OF1 mouse assessed as reduction in kidney fungal burden at 20 mg/kg, po BID administered 24 hrs postinfection for 10 days measured after 20 days; assay type: functional, organism-based; design: dose 20 mg/kg
[14] = system: Scedosporium apiospermum; experiment: Antifungal activity against Scedosporium apiospermum IHEM 14464 infected in immunosuppressed OF1 mouse assessed as reduction in brain fungal burden at 20 mg/kg, po BID administered 24 hrs postinfection for 10 days measured after 20 days; assay type: functional, organism-based; design: dose 20 mg/kg
[15] = system: Scedosporium aurantiacum; experiment: Antifungal activity against Scedosporium aurantiacum IHEM 15458 infected in immunosuppressed OF1 mouse assessed as reduction in kidney fungal burden at 40 mg/kg, po BID administered 24 hrs postinfection for 10 days measured after 20 days; assay type: functional, organism-based; design: dose 40 mg/kg
[16] = system: Scedosporium apiospermum; experiment: Antifungal activity against Scedosporium apiospermum CBS 117407 infected in immunosuppressed OF1 mouse assessed as reduction in brain fungal burden at 20 mg/kg, po BID administered 24 hrs postinfection for 10 days measured after 20 days; assay type: functional, organism-based; design: dose 20 mg/kg
[17] = system: Scedosporium boydii; experiment: Antifungal activity against Scedosporium boydii FMR 8627 infected in immunosuppressed OF1 mouse assessed as prolonged survival of mouse at 20 mg/kg, po BID administered 24 hrs postinfection for 10 days measured after 20 days; assay type: functional, organism-based; design: dose 20 mg/kg
Method in brief: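 Male OF1 mice were immunosuppressed 1 day before infection with cyclophosphamide 200 mg/kg i.p. plus 5-fluorouracil 150 mg/kg i.v. They were infected i.v. via a lateral tail vein with 1 × 10^4 CFU/mouse in 0.2 ml saline. Oral dosing was 10 or 20 mg/kg twice daily, or 20 or 40 mg/kg once daily (those mice and controls drank grapefruit juice from day −3). Dosing ran 24 h post-challenge for 10 days; 10 mice/group; observed daily to day 20; Kaplan-Meier with log rank test.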

[18] = system: Scedosporium aurantiacum; experiment: Antifungal activity against Scedosporium aurantiacum CBS 116910 infected in immunosuppressed OF1 mouse assessed as reduction in brain fungal burden at 20 mg/kg, po BID administered 24 hrs postinfection for 10 days measured after 20 days; assay type: functional, organism-based; design: dose 20 mg/kg
[19] = system: Scedosporium apiospermum; experiment: Antifungal activity against Scedosporium apiospermum CBS 117407 infected in immunosuppressed OF1 mouse assessed as reduction in kidney fungal burden at 20 mg/kg, po BID administered 24 hrs postinfection for 10 days measured after 20 days; assay type: functional, organism-based; design: dose 20 mg/kg
[20] = system: Scedosporium apiospermum; experiment: Antifungal activity against Scedosporium apiospermum IHEM 14464 by broth dilution method; assay type: functional
[21] = Antifungal activity against Scedosporium aurantiacum CBS 116910 infected in immunosuppressed OF1 mouse assessed as prolonged survival of mouse at 40 mg/kg, po BID administered 24 hrs postinfection for 10 days measured after 20 days; assay type: functional, organism-based; design: dose 40 mg/kg
[22] = system: Scedosporium boydii; experiment: Antifungal activity against Scedosporium boydii FMR 8627 infected in immunosuppressed OF1 mouse assessed as reduction in kidney fungal burden at 40 mg/kg, po BID administered 24 hrs postinfection for 10 days measured after 20 days; assay type: functional, organism-based; design: dose 40 mg/kg
[23] = Antifungal activity against Scedosporium aurantiacum IHEM 15458 infected in immunosuppressed OF1 mouse assessed as prolonged survival of mouse at 40 mg/kg, po BID administered 24 hrs postinfection for 10 days measured after 20 days; assay type: functional, organism-based; design: dose 40 mg/kg
[24] = system: Scedosporium aurantiacum; experiment: Antifungal activity against Scedosporium aurantiacum CBS 116910 infected in immunosuppressed OF1 mouse assessed as reduction in kidney fungal burden at 40 mg/kg, po BID administered 24 hrs postinfection for 10 days measured after 20 days; assay type: functional, organism-based; design: dose 40 mg/kg
[25] = system: Scedosporium boydii; experiment: Antifungal activity against Scedosporium boydii FMR 8627 infected in immunosuppressed OF1 mouse assessed as prolonged survival of mouse at 40 mg/kg, po BID administered 24 hrs postinfection for 10 days measured after 20 days; assay type: functional, organism-based; design: dose 40 mg/kg
[26] = system: Scedosporium aurantiacum; experiment: Antifungal activity against Scedosporium aurantiacum IHEM 15458 infected in immunosuppressed OF1 mouse assessed as reduction in brain fungal burden at 20 mg/kg, po BID administered 24 hrs postinfection for 10 days measured after 20 days; assay type: functional, organism-based; design: dose 20 mg/kg
[27] = system: Scedosporium boydii; experiment: Antifungal activity against Scedosporium boydii FMR 6694 infected in immunosuppressed OF1 mouse assessed as prolonged survival of mouse at 20 mg/kg, po BID administered 24 hrs postinfection for 10 days measured after 20 days; assay type: functional, organism-based; design: dose 20 mg/kg; method in brief: as §1
[28] = system: Scedosporium apiospermum; experiment: Antifungal activity against Scedosporium apiospermum CBS 117407 infected in immunosuppressed OF1 mouse assessed as reduction in kidney fungal burden at 40 mg/kg, po BID administered 24 hrs postinfection for 10 days measured after 20 days; assay type: functional, organism-based; design: dose 40 mg/kg
[29] = system: Scedosporium apiospermum; experiment: Antifungal activity against Scedosporium apiospermum IHEM 14464 infected in immunosuppressed OF1 mouse assessed as prolonged survival of mouse at 40 mg/kg, po BID administered 24 hrs postinfection for 10 days measured after 20 days; assay type: functional, organism-based; design: dose 40 mg/kg
[30] = system: Scedosporium apiospermum; experiment: Antifungal activity against Scedosporium apiospermum IHEM 14464 infected in immunosuppressed OF1 mouse assessed as reduction in kidney fungal burden at 20 mg/kg, po BID administered 24 hrs postinfection for 10 days measured after 20 days; assay type: functional, organism-based; design: dose 20 mg/kg
[31] = Antifungal activity against Scedosporium aurantiacum IHEM 15458 infected in immunosuppressed OF1 mouse assessed as prolonged survival of mouse at 20 mg/kg, po BID administered 24 hrs postinfection for 10 days measured after 20 days; assay type: functional, organism-based; design: dose 20 mg/kg; method in brief: as §1
[32] = system: Scedosporium aurantiacum; experiment: Antifungal activity against Scedosporium aurantiacum IHEM 15458 infected in immunosuppressed OF1 mouse assessed as reduction in kidney fungal burden at 20 mg/kg, po BID administered 24 hrs postinfection for 10 days measured after 20 days; assay type: functional, organism-based; design: dose 20 mg/kg
[33] = system: Scedosporium boydii; experiment: Antifungal activity against Scedosporium boydii FMR 6694 infected in immunosuppressed OF1 mouse assessed as reduction in kidney fungal burden at 40 mg/kg, po BID administered 24 hrs postinfection for 10 days measured after 20 days; assay type: functional, organism-based; design: dose 40 mg/kg
[34] = system: Scedosporium boydii; experiment: Antifungal activity against Scedosporium boydii FMR 6694 infected in immunosuppressed OF1 mouse assessed as reduction in kidney fungal burden at 20 mg/kg, po BID administered 24 hrs postinfection for 10 days measured after 20 days; assay type: functional, organism-based; design: dose 20 mg/kg
[35] = system: Scedosporium boydii; experiment: Antifungal activity against Scedosporium boydii FMR 6694 infected in immunosuppressed OF1 mouse assessed as reduction in brain fungal burden at 20 mg/kg, po BID administered 24 hrs postinfection for 10 days measured after 20 days; assay type: functional, organism-based; design: dose 20 mg/kg
[36] = system: Scedosporium boydii; experiment: Antifungal activity against Scedosporium boydii FMR 8627 infected in immunosuppressed OF1 mouse assessed as reduction in brain fungal burden at 20 mg/kg, po BID administered 24 hrs postinfection for 10 days measured after 20 days; assay type: functional, organism-based; design: dose 20 mg/kg

In the case of `C[C@@H](c1ncncc1F)[C@](O)(Cn1cncn1)c1ccc(F)cc1F` [VORICONAZOLE], the Activity [1] is reported as “Active”, the MIC [2] is reported as 32 µg/mL (≈ 91.6 µM) and the Activity [3] is reported as “Active”. For the same compound, the Activity [4] was “Active”, the Activity [5] was “Active” and the MIC [6] was 1 µg/mL (≈ 2.86 µM). The MIC [7] was 0.5 µg/mL (≈ 1.43 µM), the Activity [8] was “Active” and the MIC [9] was 1 µg/mL (≈ 2.86 µM). For the same compound, the MIC [10] was 0.5 µg/mL (≈ 1.43 µM), the Activity [11] was “Active” and the Activity [12] was “Active”. The Activity [13] was “Active”, the Activity [14] was “Active” and the Activity [15] was “Active”. The Activity [16] was “Active”, the Activity [17] was “Active” and the Activity [18] was “Active”. The Activity [19] was “Active”, the MIC [20] was 0.25 µg/mL (≈ 0.716 µM) and the Activity [21] was “Active”. The Activity [22] was “Active”, the Activity [23] was “Active” and the Activity [24] was “Active”. For the same compound, the Activity [25] was “Active”, the Activity [26] was “Active” and the Activity [27] was “Active”. For the same compound, the Activity [28] was “Active”, the Activity [29] was “Active” and the Activity [30] was “Active”. The Activity [31] was “Active”, the Activity [32] was “Active” and the Activity [33] was “inactive”. For the same compound, the Activity [34] was “inactive”, the Activity [35] was “inactive” and the Activity [36] was “Active”.
